Three molecules from publication PMC3061052 (Nucleic Acids Research, 2010) can be followed below.

What is called Kd is a measure of binding affinity in units of concentration. Low readings indicate tighter binding, high ones weaker binding.

One assay has as its target T1, NpmA (wild-type) (Escherichia coli, UniProt A8C927).
T1 sequence (A8C927 1-219): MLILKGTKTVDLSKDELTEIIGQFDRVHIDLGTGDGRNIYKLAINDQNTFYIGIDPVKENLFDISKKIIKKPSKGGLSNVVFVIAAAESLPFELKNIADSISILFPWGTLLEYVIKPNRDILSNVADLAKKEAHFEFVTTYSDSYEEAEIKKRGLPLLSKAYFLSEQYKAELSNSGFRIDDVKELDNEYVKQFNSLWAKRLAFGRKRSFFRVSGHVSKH
Description: ITC titration of wild-type NpmA with cofactor. The class given is binding.

The next assay concerns the target T2, NpmA D30A (Escherichia coli, UniProt A8C927, D30A).
T2 sequence (A8C927 1-219 D30A): T1 sequence (A8C927 1-219) with D30A
The experiment in a line: ITC titration of NpmA D30A variant with cofactor. The class given is binding. To be noted: 20°C. On the technique in general: ITC needs no label: the signal is the heat of the interaction.

In a further assay the target is T3, NpmA D55A (Escherichia coli, UniProt A8C927, D55A).
T3 sequence (A8C927 1-219 D55A): T1 sequence (A8C927 1-219) with D55A
The experiment in a line: ITC titration of NpmA D55A variant with cofactor. To be noted: 20°C. The assay is classed as binding.

In another assay the target is T4, NpmA E88A (Escherichia coli, UniProt A8C927, E88A).
T4 sequence (A8C927 1-219 E88A): T1 sequence (A8C927 1-219) with E88A
Description: ITC titration of NpmA E88A variant with cofactor. The class given is binding. Particulars: 20°C.

A further assay concerns the target T5, NpmA S195A (Escherichia coli, UniProt A8C927, S195A).
T5 sequence (A8C927 1-219 S195A): T1 sequence (A8C927 1-219) with S195A
Description: ITC titration of NpmA S195A variant with cofactor. The class given is binding. Particulars: 20°C.

Assay [1] deals with E. coli BL21(DE3)pLysS cells carrying recombinant pET-25b(+) vector with different npmA variants. The experiment in a line: Kanamycin MIC dilution assay in cells carrying npmA variants. The class given is cell-based, Escherichia coli. In outline:
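BL21(DE3)pLysS cells with pET-25b(+) npmA variants were grown overnight, diluted 100-fold in LB with ampicillin (100 mg/l) and chloramphenicol (34 mg/l), and grown to OD600 1. Cells were inoculated into the same medium with kanamycin at 0.5–1024 mg/l in twofold steps and incubated 18 h at 37°C. MIC was the lowest kanamycin concentration preventing visible growth.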

Where a chain is given by its changes, count along the chain named. Entries after “also recorded” stand apart in the source; their conditions may differ.

Consider `Nc1ncnc2c1ncn2[C@@H]1O[C@H](CSCC[C@H](N)C(=O)O)[C@@H](O)[C@H]1O` [AdoHcy, S-adenosylhomocysteine], for which the “N (ITC single site fit) for AdoHcy” value on NpmA (wild-type) is 1.0. Further, the “Kd for AdoHcy” value at NpmA D30A, on NpmA D55A and on NpmA E88A was “completely lost their ability to interact; also recorded: No binding” each time.

In the case of `C[S+](CC[C@H](N)C(=O)[O-])C[C@H]1O[C@@H](n2cnc3c(N)ncnc32)[C@H](O)[C@@H]1O` (stereo partly shown) [AdoMet, S-adenosylmethionine], the “N (ITC single site fit) for AdoMet” value on NpmA (wild-type) came out at 1.1. The dissociation constant (Kd) at NpmA (wild-type) (Kd for AdoMet, ITC, 20°C, no 30S subunit) is 18 µM. Further, the “Kd for AdoMet” value at NpmA D30A was “completely lost their ability to interact; also recorded: No binding”; on NpmA D55A it was “completely lost their ability to interact; also recorded: No binding”; at NpmA S195A it was “complete loss of AdoMet binding; also recorded: No binding”; on NpmA E88A, “completely lost their ability to interact; also recorded: No binding”.

In the case of `NC[C@H]1O[C@H](O[C@H]2[C@H](O)[C@@H](O[C@H]3O[C@H](CO)[C@@H](O)[C@H](N)[C@H]3O)[C@H](N)C[C@@H]2N)[C@H](O)[C@@H](O)[C@@H]1O` [Kanamycin, kanamycin], the “Kanamycin MIC” value in assay [1] (Negative control (empty vector), 18 h at 37°C) was 4 to 8 µg/mL; in assay [1] (cells expressing NpmA D30A), 8 µg/mL; in assay [1] (cells expressing NpmA D55A), 512 µg/mL; in assay [1] (cells expressing NpmA E88A), 1024 µg/mL; in assay [1] (cells expressing NpmA F177A), 1024 µg/mL; in assay [1] (cells expressing NpmA K199A) it was 1024 µg/mL. For the same molecule, the “Kanamycin MIC” value in assay [1] (cells expressing NpmA P106A) is 1024 µg/mL; in assay [1] (cells expressing NpmA R200A), 1024 µg/mL; in assay [1] (cells expressing NpmA R205A), 1024 µg/mL; in assay [1] (cells expressing NpmA S195A), 1024 µg/mL; in assay [1] (cells expressing NpmA T109A), 1024 µg/mL; in assay [1] (cells expressing NpmA W107A), 8 µg/mL. For the same molecule, the “Kanamycin MIC” value in assay [1] (cells expressing NpmA W197A) is 8 µg/mL; in assay [1] (cells expressing NpmA-wt), 1024 µg/mL. The “kanamycin MIC compared to the wt NpmA” value in assay [1] (cells expressing NpmA D55A) was 50%.
